Laboratory results published in the EternaBench riboswitch data.

Tested on: MS2 coat protein
Assay: apparent Kd, MS2 coat protein; higher = weaker binding; RNA-MaP array; FMN 200 µM where present
Outline: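 Apparent Kd: the median of filtered binding-curve fits from single clusters. Designs were transcribed on Illumina sequencing-chip clusters by stalled E. coli RNA polymerase and titrated with SNAP-549-labelled MS2 coat protein from 0.7 or 1.5 nM, doubling to 3 µM, in 100 mM Tris-HCl pH 7.5, 80 mM KCl, 4 mM MgCl2, BSA, DTT, yeast tRNA and Tween-20. Each series ran without and then with constant ligand, and green signal was normalised to red-channel RNA signal and control-cluster median Fmax.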

[1] = designed as: OFF switch for flavin mononucleotide, no ligand
[2] = ligand present: flavin mononucleotide, designed as: OFF switch for flavin mononucleotide
[3] = designed as: ON switch for flavin mononucleotide, no ligand
[4] = ligand present: flavin mononucleotide, designed as: ON switch for flavin mononucleotide

Sequence	apparent Kd [1] [nM]	apparent Kd [2] [nM]	apparent Kd [3] [nM]	apparent Kd [4] [nM]
AGAAAACAUGAGGAUCACCCAUGUGAGGAUAUCGAUGUCCAAGGGUGGGUGCGGGACUCGAGAAGGCACUUGGA	80.6	137	–	–
AAGCAGGGAGGAUAUACAUGGACACACAUUGGUGUAGAACUACAUGAGGAUCACCCAUGUAGAAGGCCCAAAUA	52.9	71.5	–	–
UUCCGCGUUGUAAGGAUAUCUAAUUCUUAUGAAAUAGAGAAGGUACAUGAGGAUCACCCAUGUACUUGGGACUA	18.7	22.4	–	–
UUCUUACGAGGAUAUCGAUGGUGGAACAUGAGGAUCACCCAUGUAUGAGAUAUUGUAUUUCGAGAAGGCGUUCAGU	55.2	36.2	–	–
AAGUUUAACGAAGGAUAUGGUUACAUGAGGAUCACCCAUGUAUUUUUUGUGAUCUUGAAAUAGUUCCAGAAGGUCGUAUACAUA	138	359	–	–
GUCAGCUCGUGAGGAUAUACAACACUGCUUCGGCAGUAUAUUAAGAUCACAUGAGGAUCACCCAUGUAGAAGGCACGAGCUGAU	15	284	–	–
GCGUGACAUGAGGAUCACCCAUGUGAGGAUAUCUGGAUAAUCUUUAUUUUAGAUAUCCAGAGAAGGCACAUGCU	162	117	–	–
GGAGGACAUGAGGAUCACCCAUGUGGAUGAUCGCUAGGAUAUGCGUGCAGGAAGAGUGGUGCAGAAGGAGUGGGAU	–	–	451	288
AUACAUGUCCGAGGAUAUCUGGAAACAUUUUCAAGAGAAGGCGGACAUGAGGAUCACCCAUGUCUCUCCUCAUCAAAUCCAAGU	7.84	46.6	–	–
UCCGCGGACAUAGGAUAUACUGCGAAAUUUCUAGUAGAAGGGUGACCGCACGUGCGAACUGUACAUGAGGAUCACCCAUGUACU	–	–	21.4	23.1
CGGGAAGUCGUAGGAUAUGGUGAUGUACAUGAGGAUCACCCAUGUCCGUCUUCUCUCACAAGAUGCCAGAAGGACGACCUCCGG	–	–	770	97.8
GCAGGUCGUGUGAGGAUAUCAUAGUUUAGCGGAGAUGAGAAGGCACAUGAGGAUCACCCAUGUCCAUCCUGCCU	36	92.6	–	–
UCCUUCUGUUGAGGAUAUGUAAGACAGCGGCUGCUAUUGCGGCACGCUGAUACAGAAGGCAACAUGAGGAUCACCCAUGUUCAA	26.4	205	–	–
GUAGAGUAGUGAGGAUAUACGAGCUCGAUAGAGCGGCGAUCCAAUAAUACAUGAGGAUCACCCAUGUAGAAGGCACUUCUCUAC	6.71	91	–	–
GGAGCACAUAAAUACAUGAGGAUCACCCAUGUCAAAAGACAUGAGGAUAUGGAUCGGAAAACGAUCUAGAAGGCAUGGUGCUCC	–	–	533	20.9
GUUGUUUAUGUAGGAUAUGCGAGGCGAGCCUAAGCAGAAGGACAUGAGGAUCACCCAUGUAUUGCGGUCUGCGUUCAGAUCGCU	32.4	135	–	–
GCGGUAUUGUAAGGAUAUACUCUGUGAUGAAGAGUAGAAGGUACUUACAUGAGGAUCACCCAUGUUUAACGUGAAAAUUACCGC	–	–	26.5	16.7
AAACAUGUCCGAGGAUAUCUGAGAUCAUUUUCAAGAGAAGGCGGACAUGAGGAUCACCCAUGUCUCUCCUCAUCAACUCUAAAU	5.99	36.9	–	–

Sequence	apparent Kd [1] [nM]	apparent Kd [2] [nM]	apparent Kd [3] [nM]	apparent Kd [4] [nM]
GAUGCAUAUGAGAAGGCGAUCAUGAAACAUGAUCGAGGAUAUCAUGUAAACAUGAGGAUCACCCAUGUAUGGGAAAAGUGCAUC	–	–	72.4	11.4
UUUUCACAUGAGGAUCACCCAUGUGAGGAUAUGGAGCGCGACCGCGCGGUCGCGUACACCAGAAGGCGCAUGAU	30.5	36.6	–	–
CGCUAUUAUGUAGGAUAUACAUUUUUUAUGUAUGUAGAAGGACAUGAGGAUCACCCAUGUAAAUAAAUUUUAAUUAUCAUAGCG	21.9	18.3	–	–
CCACCUACUGAGGAUAUUGCAUCACCCGACUGAUAAGAAGGCAGAACAUGAGGAUCACCCAUGUGGGUACUCAC	94	103	–	–
CGUUUAUUUAUGGGUUUAUAUUAUGAGGAUAUCAAUAUUUUAUACAUGAGGAUCACCCAUGUUACUGAGAAGGCAUAAUUAACG	–	–	10.9	6.44
AUCCAUUGAGAGAAGGGAGUACAUGAGGAUCACCCAUGUGGUCGUUCAUACUCAGGAUAUCUAACUGGGUUAGUGGCGCACGCC	166	367	–	–
GCAUAUGUCGUCUACAUGAGGAUCACCCAUGUUGAUAAACAUGAGGAUAUUGAUAAGAAUUGUAUCGAGAAGGUAUGUAGGUGC	–	–	258	347
AACUAGUCAGGAUAUACGAACAUGUCAAAAAACAUGAAGGGACAUGAGGAUCACCCAUGUAGAAGGGACUAGCA	37.8	223	–	–
CAUUAAUUCAUUAUAUUAAUUUUACAGGAUAUGUAACAUGAGGAUCACCCAUGUAUUCUAGGUUAACAGAAGGGUAUUACUUGU	28.6	22.9	–	–
AUCAGUACGUGAGGAUAUGCGUUACUGCGAAAGCAGUACGGUAAGAUCACAUGAGGAUCACCCAUGUAGAAGGCACGAACUGAU	18.9	37.5	–	–
CUAUAUAAUACCUCAUGUACAUGAGGAUCACCCAUGUUAACUUAGGAUAUAUUUAUAUUGAUAGAGUAGAAGGAAGUACUAUUU	15.8	13.8	–	–
CAGAGACAAGCAGGAUAUCGACACAUGAGGAUCACCCAUGUUCGUAGGAACCUGGGUCAAGUCUGCGAGAAGGGCUCGUCAGUA	151	159	–	–
GCUAAGCGAAUUAAGAUGAAUAGAACAUGAGGAUCACCCAUGUAGGAUAUGCUACACAAAGUGUAGCAGAAGGACAAGCUUAGC	20.2	25.4	–	–
GGGUACAUCGGAGGAUAUCAUGUAAAUACAUGAGGAUCACCCAUGUCGAUGGAGACAUCGGAGAUUGAGAAGGGCGAUGUACCG	–	–	647	75.8
GGGUGGCGUAGAGGAUAUGUGGUACAUGAGGAUCACCCAUGUGCAUAUGAUGUUCGUGUGUCUUCAUAGAAGGCUACGUCGCUA	–	–	97	63
UAUUCGUUCUAGAAGGUGCAUUUGUUAAACAUGCAAGGAUAUAGACAUGAGGAUCACCCAUGUCUAUGAGACAUCGGCCUCCUU	7.15	24.9	–	–
AUGAGUAAAGCAGGAUAUCUAUUGACUCUGUAACAUGAGGAUCACCCAUGUAGAGAAGGGCUAAUUCUUACUCUUCGGAGUUGA	10.2	11.7	–	–
GCUGCAUAGGCAGGAUAUGCAAAAAACGAUGCAAAGCAUCGAAAAAAAACAUGAGGAUCACCCAUGUAGAAGGGCCUGUGCAGU	22.6	20.8	–	–
